# Results taken from publication PMC8317634 (Journal of the Endocrine Society, 2021).
# Legend:
# healthy young men = experiment: Single dose of sacubitril/valsartan; assay type: in vivo, human; details: valsartan alone 206 mg; n = 3
# How it was run: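 Healthy men meeting the crossover-trial inclusion criteria (n = 3) received valsartan 206 mg 30 min before a solid mixed meal (42 g carbohydrate, 25 g fat, 26 g protein), or the meal alone, on separate occasions. Blood was drawn at –60, –15, 0, 30, 45, 90 and 180 min. Plasma glucagon was measured by validated 2-site enzyme immunoassay, and the postprandial response was expressed as incremental AUC.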
# recombinant NEP = experiment: ANP degradation by recombinant NEP; assay type: biochemical; details: MALDI-TOF
# [1] = tested on: individuals with obesity and hypertension; experiment: 8 weeks treatment, fasting plasma before and after; assay type: in vivo, human; details: amlodipine 10 mg once a day, n = 7, control group
# How it was run: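 Multicentre, randomized, double-blinded study in adults with hypertension and obesity. Participants received amlodipine 10 mg once daily (n = 7) or sacubitril/valsartan 194 mg/206 mg once daily (n = 7) for 8 weeks. Plasma was sampled after an overnight fast before and after treatment. Glucagon was measured by validated 2-site enzyme immunoassay and L-amino acids by a commercial kit.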
# [2] = tested on: GLP-1R^–/– mice and GLP-1R^+/+ mice; assay type: in vivo; details: sacubitril at -30 min, AAs 34 mg oral
# male C57BL/6JRj mice = experiment: Oral amino acid challenge in male mice treated with sacubitril; assay type: in vivo; details: AA challenge, n = 6
# How it was run: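 Male C57BL/6JRj mice (~22 g) were acclimatized for at least 1 week. At –30 min they received sacubitril (0.7 nmol/g BW; DMSO stock diluted in PBS) or vehicle (PBS, 0.7% DMSO) by oral gavage. Amino acids (34 mg, Vamin solution) were gavaged at 0 min. Tail blood was sampled at 0, 10, 15, 30, 60 and 180 min for glucometer glucose and EDTA plasma. Plasma glucagon was measured by two-site enzyme immunoassay; L-amino acids and urea by kits.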
# [3] = used to correct the oral dose; species and source not given; cited from earlier work
# female C57BL/6JRj mice [4] = experiment: Oral amino acid challenge in female mice treated with sacubitril, GRA or Ex9-39; assay type: in vivo; details: AAs 34 mg oral
# How it was run: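 Female C57BL/6JRj mice (n = 7-10) were fasted 3 h. They were pretreated with GRA vehicle or GRA (100 mg/kg oral) at –180 min, or Ex9-39 (100 µg i.p.) at –15 min. Sacubitril (oral gavage) or PBS/0.7% DMSO was given at –30 min. An amino-acid mixture (34 mg, oral gavage) followed at 0 min. Blood glucose was measured from tail bleeds by handheld glucometer at 0, 10, 15, 30, 60 and 180 min.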
# NEP activity = biological target: T1, NEP activity (Mus musculus, UniProt Q61391); experiment: Inhibition of NEP activity in mice by oral sacubitril; assay type: in vivo; details: sacubitril 0.7 nmol/g BW, oral gavage; data not shown
# T1 sequence (Q61391 1-750): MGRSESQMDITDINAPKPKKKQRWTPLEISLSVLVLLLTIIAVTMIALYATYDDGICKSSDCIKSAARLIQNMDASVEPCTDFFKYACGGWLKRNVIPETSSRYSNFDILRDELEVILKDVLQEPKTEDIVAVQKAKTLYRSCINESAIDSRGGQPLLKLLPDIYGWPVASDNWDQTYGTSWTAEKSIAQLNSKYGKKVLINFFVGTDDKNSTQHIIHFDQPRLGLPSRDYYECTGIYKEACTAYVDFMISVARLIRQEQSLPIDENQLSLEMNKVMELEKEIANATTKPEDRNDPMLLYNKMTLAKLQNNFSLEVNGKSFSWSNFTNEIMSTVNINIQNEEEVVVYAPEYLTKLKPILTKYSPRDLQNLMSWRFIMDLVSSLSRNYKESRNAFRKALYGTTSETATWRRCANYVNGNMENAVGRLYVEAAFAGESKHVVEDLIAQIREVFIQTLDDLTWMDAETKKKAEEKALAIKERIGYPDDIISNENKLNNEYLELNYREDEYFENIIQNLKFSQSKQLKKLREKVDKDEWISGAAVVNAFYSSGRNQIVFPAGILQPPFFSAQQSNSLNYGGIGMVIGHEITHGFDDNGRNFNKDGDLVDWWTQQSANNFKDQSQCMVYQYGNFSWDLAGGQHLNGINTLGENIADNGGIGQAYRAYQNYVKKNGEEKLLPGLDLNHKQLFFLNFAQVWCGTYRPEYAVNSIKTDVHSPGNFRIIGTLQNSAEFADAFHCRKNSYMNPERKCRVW
# female C57BL/6JRj mice [5] = experiment: Female mice given water instead of amino acids; assay type: in vivo; details: sacubitril coadministered with vehicle, GRA or Ex9-39 vs these alone; n = 3
# How it was run: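 Female C57BL/6JRj mice were fasted 3 h with free water. They received GRA (100 mg/kg, oral gavage suspension) or its vehicle at –180 min, or Ex9-39 (100 µg i.p.) at –15 min. Sacubitril (0.7 nmol/g BW, oral gavage; DMSO diluted in PBS) or PBS/0.7% DMSO was given at –30 min, then water at 0 min. Retrobulbar blood was taken at 0–180 min for plasma glucagon by 2-site enzyme immunoassay.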
compound,measurement,setting,value
CCCCC(=O)N(Cc1ccc(-c2ccccc2-c2nnn[nH]2)cc1)[C@H](C(=O)O)C(C)C [valsartan],effect on postprandial plasma concentrations of glucagon vs control,healthy young men,no effect
atrial natriuretic peptide [ANP],degradation of ANP by NEP,"recombinant NEP; positive control, recombinant NEP, Supplementary Fig. 2A and 2B",NEP cleavage resulted in the formation of a known substrate (m/z 2585)
C[C@H](C[C@@H](Cc1ccc(-c2ccccc2)cc1)NC(=O)CCC(=O)O)C(=O)O [sacubitrilat],effect on NEP-induced ANP cleavage,recombinant NEP; sacubitrilat added,prevented by the addition of sacubitrilat
CCOC(=O)C1=C(COCCN)NC(C)=C(C(=O)OC)C1c1ccccc1Cl (centres unmarked) [amlodipine],"plasma concentrations of glucose, glucagon, or AAs, after vs before",[1],no significant changes
CCOC(=O)[C@H](C)C[C@@H](Cc1ccc(-c2ccccc2)cc1)NC(=O)CCC(=O)O [sacubitril],plasma AA iAUC in GLP-1^–/– mice,"[2]; mean ± SD, vehicle 255 ± 118, P = .05",376 ± 67
same,augmenting effect on AA-stimulated glucagon levels in GLP-1R^+/+ mice,"[2]; time point 15 minutes, P = .02",apparent only in littermate controls
same,glucagon response to AAs in GLP-1R^–/– mice,[2]; vs vehicle,"did not, however, increase the glucagon response to AAs"
same,blood glucose concentrations in response to an AA challenge in GLP-1R^–/– mice,"[2]; vs vehicle, P = .03",increased blood glucose concentrations
same,"blood glucose or plasma concentrations of AAs, male mice",male C57BL/6JRj mice,without altering blood glucose or plasma concentrations of AAs
same,"plasma concentrations of glucagon, male mice",male C57BL/6JRj mice,increased plasma concentrations of glucagon
same,"plasma concentrations of urea, male mice",male C57BL/6JRj mice,did not increase plasma concentrations of urea
same,bioavailability,[3],60%
same,"plasma concentrations of glucagon, coadministration with Ex9-39 vs Ex9-39 alone",female C57BL/6JRj mice [4]; sacubitril 0.7 nmol/g BW + Ex9-39 100 µg,increased plasma concentrations of glucagon more
same,plasma concentrations of amino acids vs vehicle,female C57BL/6JRj mice [4]; sacubitril 0.7 nmol/g BW oral,no effect on plasma concentrations of amino acids
same,blood glucose concentrations in response to an AA challenge,"female C57BL/6JRj mice [4]; sacubitril 0.7 nmol/g BW oral, vs vehicle",no significant increase
same,inhibition of NEP activity in mice,NEP activity,~ 60%
same,"plasma concentrations of glucagon, water instead of AAs",female C57BL/6JRj mice [5],increased numerically
